# Like-named read-outs stand apart in the source and are kept apart here.
# Key:
# CDK2/cyclin A = CDK2/cyclin A (Homo sapiens, UniProt P24941); test: Recombinant kinase 33P-ATP activity assay; assay type: biochemical
# C6 cells [1] = test: Caspase 3/7 activity assay; assay type: cell-based, rat; conditions: 24 hours treatment, any of the tested concentrations
# DLD1 cells [2] = test: Cell growth inhibition; assay type: cell-based, human; conditions: through apoptosis; more effective toward DLD1 cells
# HEK293 cells [3] = test: Western blot of signaling proteins; assay type: cell-based, human; conditions: 48 hours
# How it was run: (§1)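 Cells exposed to indicated concentrations of test compound for 48 h. Harvested by trypsin/EDTA, lysed 15 min on ice in M-PER with protease inhibitors (10^7 cells/ml), cleared at 17000rpm for 30 min. Protein measured by Bradford; 30μg resolved by SDS-PAGE onto PVDF. Blocked in 5% milk/TBST; primary antibodies overnight at 4°C, HRP secondaries 1 h at room temperature; ECL detection with β-tubulin loading control.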
# KDR/VEGFR2 = KDR/VEGFR2 (Homo sapiens, UniProt P35968); test: Recombinant kinase 33P-ATP activity assay; assay type: biochemical
# FGFR2 = FGFR2 (Homo sapiens, UniProt P21802); test: Recombinant kinase 33P-ATP activity assay; assay type: biochemical
# Chain of FGFR2 (P21802 22-821): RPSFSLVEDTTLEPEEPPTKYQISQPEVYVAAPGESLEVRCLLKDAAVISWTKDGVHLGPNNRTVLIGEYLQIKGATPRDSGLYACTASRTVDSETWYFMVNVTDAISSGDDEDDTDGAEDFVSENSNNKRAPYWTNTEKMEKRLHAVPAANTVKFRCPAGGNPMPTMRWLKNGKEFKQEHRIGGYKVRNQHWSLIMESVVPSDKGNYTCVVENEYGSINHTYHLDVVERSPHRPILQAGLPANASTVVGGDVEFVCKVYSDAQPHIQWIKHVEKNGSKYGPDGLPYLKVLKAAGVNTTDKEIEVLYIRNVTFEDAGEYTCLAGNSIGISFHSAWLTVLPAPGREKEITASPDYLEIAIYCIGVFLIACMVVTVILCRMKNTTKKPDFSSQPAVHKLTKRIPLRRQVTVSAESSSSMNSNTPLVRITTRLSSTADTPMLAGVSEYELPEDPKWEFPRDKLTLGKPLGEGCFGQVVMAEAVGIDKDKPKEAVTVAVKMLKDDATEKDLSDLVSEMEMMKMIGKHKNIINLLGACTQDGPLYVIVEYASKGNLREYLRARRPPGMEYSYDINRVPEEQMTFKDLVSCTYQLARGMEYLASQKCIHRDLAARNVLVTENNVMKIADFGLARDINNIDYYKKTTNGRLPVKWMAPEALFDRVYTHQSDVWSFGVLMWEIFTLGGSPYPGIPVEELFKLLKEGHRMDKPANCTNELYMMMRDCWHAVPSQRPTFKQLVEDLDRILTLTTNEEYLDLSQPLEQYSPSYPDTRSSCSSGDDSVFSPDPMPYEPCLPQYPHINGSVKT
# ERBB2/HER2 = ERBB2/HER2 (Homo sapiens, UniProt P04626); test: Recombinant kinase 33P-ATP activity assay; assay type: biochemical
# PDGFrb = PDGFrb (Homo sapiens, UniProt P09619); test: Recombinant kinase 33P-ATP activity assay; assay type: biochemical
# Chain of PDGFrb (P09619 33-1106): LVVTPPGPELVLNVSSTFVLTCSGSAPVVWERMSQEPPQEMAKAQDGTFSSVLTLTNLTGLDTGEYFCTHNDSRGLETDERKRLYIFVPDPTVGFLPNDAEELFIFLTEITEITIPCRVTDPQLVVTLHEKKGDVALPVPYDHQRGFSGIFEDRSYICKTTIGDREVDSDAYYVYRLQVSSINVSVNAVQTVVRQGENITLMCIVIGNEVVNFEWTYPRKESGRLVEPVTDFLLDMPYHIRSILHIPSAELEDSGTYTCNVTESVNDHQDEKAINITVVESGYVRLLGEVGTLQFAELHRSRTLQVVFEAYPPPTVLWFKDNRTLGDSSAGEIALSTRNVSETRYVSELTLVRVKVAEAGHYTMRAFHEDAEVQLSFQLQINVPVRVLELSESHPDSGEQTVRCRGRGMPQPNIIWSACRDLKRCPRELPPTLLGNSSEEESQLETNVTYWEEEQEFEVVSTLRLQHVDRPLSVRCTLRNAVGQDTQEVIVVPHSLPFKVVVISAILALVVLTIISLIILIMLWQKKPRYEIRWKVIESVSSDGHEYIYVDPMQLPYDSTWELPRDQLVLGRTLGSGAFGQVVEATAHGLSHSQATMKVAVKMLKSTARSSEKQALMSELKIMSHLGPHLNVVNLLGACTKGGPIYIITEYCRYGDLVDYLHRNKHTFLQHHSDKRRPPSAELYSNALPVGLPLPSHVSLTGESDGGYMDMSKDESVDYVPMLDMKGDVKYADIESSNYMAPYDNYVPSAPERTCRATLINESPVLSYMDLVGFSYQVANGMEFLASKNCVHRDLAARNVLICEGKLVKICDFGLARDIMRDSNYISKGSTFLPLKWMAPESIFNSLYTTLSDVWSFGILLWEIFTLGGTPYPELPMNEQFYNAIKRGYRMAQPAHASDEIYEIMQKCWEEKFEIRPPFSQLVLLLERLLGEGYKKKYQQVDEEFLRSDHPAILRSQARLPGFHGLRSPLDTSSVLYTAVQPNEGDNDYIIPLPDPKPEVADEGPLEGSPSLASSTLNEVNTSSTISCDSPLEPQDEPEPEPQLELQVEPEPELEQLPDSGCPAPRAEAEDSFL
# FLT1/VEGFR1 = FLT1/VEGFR1 (Homo sapiens, UniProt P17948); test: Recombinant kinase 33P-ATP activity assay; assay type: biochemical
# colon and glioma cells = test: FACS analysis of cell cycle distribution; assay type: cell-based; conditions: all the cell lines, low concentrations, 48 hours
# How it was run: (§2)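 Cells treated with test compound at several concentrations for 48 h. 1×10^6 cells trypsinized, washed in PBS and resuspended in 1% BSA/PBS. Fixed in 3 volumes of −20 °C ethanol for ≥1 h, washed twice, then stained ≥3 h at 4 °C at ~1×10^6 cells/ml in PI (50μg/ml), RNase A (0.5μg/ml) and 3.8mM sodium citrate. Flow cytometry, excitation 535nm, emission 617nm, ≥10,000 cells/sample.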
# DLD1 cells [4] = test: Western blot of signaling proteins; assay type: cell-based, human; conditions: 48 hours, different concentrations
# HCT116 cells [5] = test: Western blot of signaling proteins; assay type: cell-based, human; conditions: 48 hours, different concentrations
# HEK293 cells [6] = test: FACS analysis of cell cycle distribution; assay type: cell-based, human; conditions: 48 hours
# How it was run: as §2
# PDGFRa = PDGFRa (Homo sapiens, UniProt P16234); test: Recombinant kinase 33P-ATP activity assay; assay type: biochemical
# Chain of PDGFRa (P16234 24-1089): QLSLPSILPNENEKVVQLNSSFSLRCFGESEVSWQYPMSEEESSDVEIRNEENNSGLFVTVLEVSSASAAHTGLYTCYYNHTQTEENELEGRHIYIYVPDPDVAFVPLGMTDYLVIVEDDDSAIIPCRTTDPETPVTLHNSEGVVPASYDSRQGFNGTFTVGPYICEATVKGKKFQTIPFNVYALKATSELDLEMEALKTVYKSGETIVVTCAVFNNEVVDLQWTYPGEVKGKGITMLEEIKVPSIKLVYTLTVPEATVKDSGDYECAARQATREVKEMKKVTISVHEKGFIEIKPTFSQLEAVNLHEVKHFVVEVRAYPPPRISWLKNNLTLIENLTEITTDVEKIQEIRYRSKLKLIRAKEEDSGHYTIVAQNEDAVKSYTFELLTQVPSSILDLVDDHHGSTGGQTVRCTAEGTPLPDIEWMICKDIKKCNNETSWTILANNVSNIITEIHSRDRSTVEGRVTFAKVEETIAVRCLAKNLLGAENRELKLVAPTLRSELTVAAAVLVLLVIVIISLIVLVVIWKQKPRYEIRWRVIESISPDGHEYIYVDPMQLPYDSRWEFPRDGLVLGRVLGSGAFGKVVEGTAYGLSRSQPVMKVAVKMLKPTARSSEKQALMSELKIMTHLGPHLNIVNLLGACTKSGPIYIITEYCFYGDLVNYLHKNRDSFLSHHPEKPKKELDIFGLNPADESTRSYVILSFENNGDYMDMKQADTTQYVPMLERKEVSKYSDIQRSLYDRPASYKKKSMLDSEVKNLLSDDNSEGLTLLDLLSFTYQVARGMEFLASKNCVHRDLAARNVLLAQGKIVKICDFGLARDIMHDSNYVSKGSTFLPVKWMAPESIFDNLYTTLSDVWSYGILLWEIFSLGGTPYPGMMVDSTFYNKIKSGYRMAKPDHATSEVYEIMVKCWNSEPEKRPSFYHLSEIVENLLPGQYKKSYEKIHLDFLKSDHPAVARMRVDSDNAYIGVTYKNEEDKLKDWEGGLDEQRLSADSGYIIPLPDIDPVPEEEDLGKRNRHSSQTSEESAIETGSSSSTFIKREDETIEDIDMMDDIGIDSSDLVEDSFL
# EGFr = EGFr (Homo sapiens, UniProt P00533); test: Recombinant kinase 33P-ATP activity assay; assay type: biochemical
# Chain of EGFr (P00533 25-1210): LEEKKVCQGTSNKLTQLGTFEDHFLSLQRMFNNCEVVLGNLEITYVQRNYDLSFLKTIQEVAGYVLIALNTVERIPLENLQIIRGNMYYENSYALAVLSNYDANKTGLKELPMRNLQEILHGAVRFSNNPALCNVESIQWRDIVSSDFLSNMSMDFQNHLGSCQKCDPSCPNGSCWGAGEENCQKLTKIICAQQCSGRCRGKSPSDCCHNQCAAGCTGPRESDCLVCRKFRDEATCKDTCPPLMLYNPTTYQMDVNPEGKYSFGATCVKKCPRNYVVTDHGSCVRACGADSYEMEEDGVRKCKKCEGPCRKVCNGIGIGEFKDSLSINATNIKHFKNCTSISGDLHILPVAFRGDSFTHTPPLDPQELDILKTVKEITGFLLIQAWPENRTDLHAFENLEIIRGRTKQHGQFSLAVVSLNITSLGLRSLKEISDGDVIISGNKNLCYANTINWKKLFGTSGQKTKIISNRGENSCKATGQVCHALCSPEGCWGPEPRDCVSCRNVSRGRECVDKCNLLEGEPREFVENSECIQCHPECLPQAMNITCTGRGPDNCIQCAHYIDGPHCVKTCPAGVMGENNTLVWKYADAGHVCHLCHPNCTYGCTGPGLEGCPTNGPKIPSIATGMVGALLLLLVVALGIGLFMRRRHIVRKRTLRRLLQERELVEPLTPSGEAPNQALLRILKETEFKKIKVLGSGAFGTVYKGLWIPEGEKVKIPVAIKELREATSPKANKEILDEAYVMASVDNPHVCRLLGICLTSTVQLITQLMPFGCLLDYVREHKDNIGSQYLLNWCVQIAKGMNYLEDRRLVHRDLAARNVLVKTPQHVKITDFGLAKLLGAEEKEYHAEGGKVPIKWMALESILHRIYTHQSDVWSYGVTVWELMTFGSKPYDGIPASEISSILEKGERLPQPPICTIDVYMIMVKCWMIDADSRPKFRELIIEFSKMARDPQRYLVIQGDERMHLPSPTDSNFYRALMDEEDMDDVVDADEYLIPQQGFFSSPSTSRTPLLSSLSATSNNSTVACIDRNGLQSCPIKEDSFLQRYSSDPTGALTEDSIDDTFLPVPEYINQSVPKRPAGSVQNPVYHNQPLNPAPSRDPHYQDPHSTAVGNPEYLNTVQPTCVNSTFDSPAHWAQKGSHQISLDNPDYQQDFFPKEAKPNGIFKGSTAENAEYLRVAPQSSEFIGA
# c-Src = c-Src (Homo sapiens, UniProt P12931); test: Recombinant kinase 33P-ATP activity assay; assay type: biochemical
# HCT116 cells [7] = test: Caspase 3/7 activity assay; assay type: cell-based, human; conditions: 24 hours treatment, up to 5μM
# How it was run: (§3)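 Cells grown in DMEM with 10% FBS and penicillin/streptomycin at 37°C, 5% CO2, then seeded at 1×10^4 per well. […] Caspase 3/7 read by caspase-Glo, normalized to each line's untreated control (=1); mean of 6 wells ± standard deviation.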
# DLD1 cells [8] = test: Caspase 3/7 activity assay; assay type: cell-based, human; conditions: 24 hours treatment, 0.2, 1 and 5μM
# How it was run: as §3
# C6 cells [9] = test: Cell growth inhibition; assay type: cell-based, rat; conditions: through apoptosis
# Difi cells = test: Caspase 3/7 activity assay; assay type: cell-based, human; conditions: 24 hours treatment, compared with Cetuximab
# How it was run: as §3
# C6 cells [10] = test: Western blot of signaling proteins; assay type: cell-based, rat; conditions: 48 hours
# How it was run: as §1
# [11] = tested on: GPCR pathway genes in C6, HCT116, DLD1 and Difi cells; test: GPCR signaling pathway profiling by real-time PCR; assay type: cell-based; conditions: 5μM, 48 hours, all 4 cell lines
# How it was run: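 Total RNA taken from C6, DLD1, HCT116 and Difi cells treated with or without 5μM test compound for 48 h, then reverse transcribed. DLD1 cDNA screened on an 82-gene human GPCR-pathway qPCR array, with control and treated expression compared by subtraction. Hits confirmed in C6 and the three colon lines by SYBR Green real-time PCR with primers in different coding regions.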
# FGFR1 = FGFR1 (Homo sapiens, UniProt P11362); test: Recombinant kinase 33P-ATP activity assay; assay type: biochemical
# Chain of FGFR1 (P11362 22-822): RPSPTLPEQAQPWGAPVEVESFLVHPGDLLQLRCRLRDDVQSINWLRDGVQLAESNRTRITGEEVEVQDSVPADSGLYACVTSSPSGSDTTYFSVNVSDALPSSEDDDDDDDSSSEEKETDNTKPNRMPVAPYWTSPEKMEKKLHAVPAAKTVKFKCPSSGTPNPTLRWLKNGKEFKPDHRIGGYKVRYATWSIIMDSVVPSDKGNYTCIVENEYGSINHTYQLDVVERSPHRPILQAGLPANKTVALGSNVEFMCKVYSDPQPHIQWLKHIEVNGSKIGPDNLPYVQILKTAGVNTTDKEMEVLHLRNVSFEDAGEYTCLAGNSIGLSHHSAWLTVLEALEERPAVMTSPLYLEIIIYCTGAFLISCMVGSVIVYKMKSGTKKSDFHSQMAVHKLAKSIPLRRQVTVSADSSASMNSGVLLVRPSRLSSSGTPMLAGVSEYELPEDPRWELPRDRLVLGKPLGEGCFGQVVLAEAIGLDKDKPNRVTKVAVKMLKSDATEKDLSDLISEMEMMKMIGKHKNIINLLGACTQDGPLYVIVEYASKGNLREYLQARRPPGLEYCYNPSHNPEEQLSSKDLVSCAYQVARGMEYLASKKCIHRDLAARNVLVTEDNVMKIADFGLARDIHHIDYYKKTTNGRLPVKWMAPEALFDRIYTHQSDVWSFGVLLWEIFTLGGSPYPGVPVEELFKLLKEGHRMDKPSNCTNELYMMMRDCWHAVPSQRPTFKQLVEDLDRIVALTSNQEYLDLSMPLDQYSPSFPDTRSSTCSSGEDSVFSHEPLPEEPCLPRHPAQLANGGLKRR
# HEK293 cells [12] = test: Caspase 3/7 activity assay; assay type: cell-based, human; conditions: 24 hours treatment, 0.2, 1 and 5μM
# How it was run: as §3
# [13] = read-out: % Enzyme Activity (Relative to DMSO Controls – 100%) Data 1
# [14] = read-out: % Enzyme Activity (Relative to DMSO Controls – 100%) Data 2
structure (smiles),measurement,setting,value
"CCn1c2ccccc2c2cc(N/N=C3/C(=O)NN=C3C)ccc21 [VUGX01, (4E)-4-[2-(9-ethyl-9H-carbazol-3-yl)hydrazin-1-ylidene]-3-methyl-4,5-dihydro-1H-pyrazol-5-one]",inhibition on CDK2,CDK2/cyclin A; 1μM,6%
same,remaining activity at 1 µM,CDK2/cyclin A; [13],94.4%
same,remaining activity at 1 µM,CDK2/cyclin A; [14],94.2%
same,inhibition at 1 µM,"CDK2/cyclin A; read-out: inhibition on CDK2, 1μM",5 to 6%
same,caspase activation,C6 cells [1],effectively activate
same,cell growth,DLD1 cells [2],can inhibit the growth
same,"effect on tested proteins (p-c-raf, map2k, AKT, p-AKT)",HEK293 cells [3],no effect
same,remaining activity at 1 µM,KDR/VEGFR2; [13],98.3%
same,remaining activity at 1 µM,KDR/VEGFR2; [14],98%
same,remaining activity at 1 µM,FGFR2; [13],96.1%
same,remaining activity at 1 µM,FGFR2; [14],94.9%
same,remaining activity at 1 µM,ERBB2/HER2; [13],99.3%
same,remaining activity at 1 µM,ERBB2/HER2; [14],98.2%
same,remaining activity at 1 µM,PDGFrb; [13],100%
same,remaining activity at 1 µM,PDGFrb; [14],99.9%
same,remaining activity at 1 µM,FLT1/VEGFR1; [13],100%
same,remaining activity at 1 µM,FLT1/VEGFR1; [14],99.8%
same,effects on G1 or G2/M phases,colon and glioma cells,minimal effects
same,p-c-raf (Ser259) and map2k level,DLD1 cells [4],increased at low concentrations and decreased at high concentrations
same,p-c-raf (Ser259) and map2k level,HCT116 cells [5],increased at low concentrations and decreased at high concentrations
same,cell cycle distribution,HEK293 cells [6]; 5μM,shifts the cell population from G1 to G2 phase
same,cell death (cells in sub G0 phase),HEK293 cells [6],noticeable amount of cell death
same,remaining activity at 1 µM,PDGFRa; [13],96.3%
same,remaining activity at 1 µM,PDGFRa; [14],96.2%
same,effects on EGFr kinase activity,EGFr; 1μM,minimal effects
same,remaining activity at 1 µM,EGFr; [13],99.1%
same,remaining activity at 1 µM,EGFr; [14],97.8%
same,remaining activity at 1 µM,c-Src; [13],99.2%
same,remaining activity at 1 µM,c-Src; [14],99%
same,caspase 3/7 activation,HCT116 cells [7],minimal effect
same,caspase 3/7 activation,DLD1 cells [8],greatly activate
same,cell growth,C6 cells [9],can inhibit the growth
same,caspase activation,Difi cells,less potent but is effective
same,phosphorylation of AKT at serine 473,C6 cells [10],minor increase
same,"expression of AGT, AGTR1, AGTR2, GCGR, MMP9, PIK3CG, PTGS2, SCTR, TSHR",[11],elevated
same,remaining activity at 1 µM,FGFR1; [13],107%
same,remaining activity at 1 µM,FGFR1; [14],104%
same,caspase 3/7 activation,HEK293 cells [12],only slight activation
